Legend:
MCF-7 cells [1] = experiment: MTT assay against human breast cancer cell line MCF-7; type: cell-based; details: for IC50: Homo sapiens, MCF7, 72 h, read-out: MCF-7 IC50; for MCF-7 SI (selectivity index): over Wi-38 normal cells; for cytotoxicity compared to doxorubicin: MTT, cell line not given, fits MCF-7 IC50 values; for fold reduction of potency and selectivity relative to 18: MCF-7, bromo replaced by chloro or nitro
Procedure, shortened: (§1)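 Cytotoxicity by MTT, run side by side on MCF-7 and MDA-MB231 breast cancer cells and Wi-38 normal human fibroblasts, with doxorubicin as reference. IC50 was determined for each line, and IC100 also on Wi-38. Selectivity indices express selectivity toward each breast cancer line over the normal Wi-38 cells.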

MDA-MB 231 cells = experiment: MTT assay against human breast cancer cell line MDA-MB 231; type: cell-based; details: for IC50: Homo sapiens, MDA-MB-231, 72 h, read-out: MDA-MB 231 IC50; for MDA-MB 231 SI (selectivity index): over Wi-38 normal cells
Procedure, shortened: as §1

[2] = tested on: Wi-38 normal human lung fibroblast cells; experiment: MTT assay against normal human cell line; type: cell-based; details: for IC50: Homo sapiens, WI-38, 72 h, read-out: Wi-38 IC50; for Wi-38 IC100: MTT, 72 h, SI calls it EC100, dose at 100% cell viability, mean ± SEM
Procedure, shortened: as §1

MCF-7 cells [3] = experiment: MCF-7 cell cycle analysis by flow cytometry; type: cell-based, human; details: MCF-7, 24 h treatment with IC50
calf thymus DNA (ctDNA) = experiment: DNA damage by terbium; type: biochemical; details: 24 h incubation, Tb fluorescence 545 nm
MCF-7 cells [4] = experiment: Annexin V-FITC/PI double staining apoptosis assay; type: cell-based, human; details: MCF-7, 24 h treatment with IC50

| SMILES | IC50 (MCF-7 cells [1]) [µM] | MCF-7 SI (selectivity index) (MCF-7 cells [1]) | IC50 (MDA-MB 231 cells) [µM] | MDA-MB 231 SI (selectivity index) (MDA-MB 231 cells) | IC50 [2] [µM] | Wi-38 IC100 [2] [µM] | cell cycle distribution compared to untreated cells (MCF-7 cells [3]) | LOD (minimum concentration inducing detectable DNA damage) (calf thymus DNA (ctDNA)) [nM] | LOQ (calf thymus DNA (ctDNA)) [nM] | early apoptosis (MCF-7 cells [4]) [%] | late apoptosis (MCF-7 cells [4]) [%] | total cell death (apoptosis induction) (MCF-7 cells [4]; control 0.73%) [%] | necrotic cells (MCF-7 cells [4]; control 1.34%) [%] | cytotoxicity compared to doxorubicin (MCF-7 cells [1]) | fold reduction of potency and selectivity relative to 18 (MCF-7 cells [1]) [fold] |
| --- | --- | --- | --- | --- | --- | --- | --- | --- | --- | --- | --- | --- | --- | --- | --- |
| CC(=O)Nc1c(N)nc(S)[nH]c1=O [Compound 3, N-(4-amino-2-mercapto-6-oxo-1,6-dihydropyrimidin-5-yl)acetamide] | 0.832 ± 0.048 | 1.615 | 1.44 ± 0.255 | 0.930 | 1.34 ± 0.072 | 0.103 ± 0.045 | – | – | – | – | – | – | – | – | – |
| CCOC(=O)CSc1nc(N)c(NC(C)=O)c(=O)[nH]1 [Compound 4, Ethyl 2-((5-Acetamido-4-amino-6-Oxo-1,6-dihydropyrimidin-2-yl)thio)acetate] | 0.266 ± 0.015 | 3.203 | 0.84 ± 0.05 | 1.014 | 0.852 ± 0.011 | 0.352 ± 0.012 | – | – | – | – | – | – | – | – | – |
| CC(=O)Nc1c(N)nc(SCC(=O)NN)[nH]c1=O [Compound 5, N-(4-amino-2-((2-hydrazinyl-2-oxoethyl)thio)-6-oxo-1,6-dihydropyrimidin-5-yl)acetamide] | 0.05 ± 0.008 | 16.02 | 0.826 ± 0.046 | 0.969 | 0.801 ± 0.031 | 0.240 ± 0.003 | increased DNA content during S | 10.64 | 35.48 | 29.11 | 17.64 | 46.75 | 5.39 | surpassed doxorubicin | – |
| CC(=O)Nc1c(N)nc(SCC(=O)N/N=C/c2ccc(Cl)cc2)[nH]c1=O [Compound 6, (E)-N-(4-amino-2-((2-(2-(4-chlorobenzylidene)hydrazinyl)-2-oxoethyl)thio)-6-oxo-1,6-dihydropyrimidin-5-yl)acetamide] | 0.445 ± 0.015 | 1.555 | 0.681 ± 0.029 | 1.016 | 0.692 ± 0.064 | 0.037 ± 0.007 | – | – | – | – | – | – | – | – | – |
| CC(=O)Nc1c(N)nc(SCC(=O)N/N=C/c2ccc(Br)cc2)[nH]c1=O [Compound 7, (E)-N-(4-amino-2-((2-(2-(4-bromobenzylidene)hydrazinyl)-2-oxoethyl)thio)-6-oxo-1,6-dihydropyrimidin-5-yl)acetamide] | 0.167 ± 0.04 | – | 0.616 ± 0.02 | 0.662 | 0.408 ± 0.081 | 0.232 ± 0.003 | – | – | – | – | – | – | – | surpassed doxorubicin | – |
| CC(=O)Nc1c(N)nc(SCC(=O)N/N=C/c2ccc([N+](=O)[O-])cc2)[nH]c1=O [Compound 8, (E)-N-(4-amino-2-((2-(2-(4-nitrobenzylidene)hydrazinyl)-2-oxoethyl)thio)-6-oxo-1,6-dihydropyrimidin-5-yl)acetamide] | 0.146 ± 0.011 | 4.883 | 0.583 ± 0.02 | 1.222 | 0.713 ± 0.044 | 0.491 ± 0.084 | – | 30.03 | 100.12 | – | – | – | – | surpassed doxorubicin | – |
| COc1ccc(/C=N/NC(=O)CSc2nc(N)c(NC(C)=O)c(=O)[nH]2)cc1 [Compound 9, (E)-N-(4-amino-2-((2-(2-(4-methoxybenzylidene)hydrazinyl)-2-oxoethyl)thio)-6-oxo-1,6-dihydropyrimidin-5-yl)acetamide] | 0.217 ± 0.016 | 4.820 | 0.683 ± 0.001 | 1.531 | 1.05 ± 0.025 | 0.424 ± 0.020 | – | – | – | – | – | – | – | – | – |
| CC(=O)Nc1c(N)nc(SCC(=O)N/N=C/c2ccccc2O)[nH]c1=O [Compound 10, (E)-N-(4-amino-2-((2-(2-(2-hydroxybenzylidene)hydrazinyl)-2-oxoethyl)thio)-6-oxo-1,6-dihydropyrimidin-5-yl)acetamide] | 0.102 ± 0.001 | 4.911 | 0.59 ± 0.049 | 0.849 | 0.501 ± 0.049 | 0.241 ± 0.037 | – | – | – | – | – | – | – | surpassed doxorubicin | – |
| Cc1cc(=O)n2c(C)n[nH]c2n1 [Compound 14, 3,7-Dimethyl-1,2,4-triazolo[4,3-a]pyrimidin-5(1H)-one] | 0.292 ± 0.01 | 5.157 | 1.26 ± 0.052 | 1.200 | 1.51 ± 0.041 | 0.206 ± 0.014 | – | – | – | – | – | – | – | – | – |
| COC(=O)Cn1nc(C)n2c(=O)cc(C)nc12 [Compound 15, Methyl 2-(3,7-dimethyl-5-oxo-1,2,4-triazolo[4,3-a]pyrimidin-1(5H)-yl)acetate] | 0.617 ± 0.029 | 1.894 | 1.28 ± 0.056 | 0.912 | 1.17 ± 0.022 | 0.237 ± 0.017 | – | – | – | – | – | – | – | – | – |
| Cc1cc(=O)n2c(C)nn(CC(=O)NN)c2n1 [Compound 16, 2-(3,7-Dimethyl-5-oxo-1,2,4-triazolo[4,3-a]pyrimidin-1(5H)-yl)acetohydrazide] | 0.544 ± 0.008 | 1.797 | 1.128 ± 0.002 | 0.867 | 0.978 ± 0.013 | 0.115 ± 0.033 | – | – | – | – | – | – | – | – | – |
| Cc1cc(=O)n2c(C)nn(CC(=O)N/N=C/c3ccc(Cl)cc3)c2n1 [Compound 17, (E)-N′-(4-chlorobenzylidene)-2-(3,7-dimethyl-5-oxo-1,2,4-triazolo[4,3-a]pyrimidin-1(5H)-yl)acetohydrazide] | 0.403 ± 0.062 | 1.471 | 0.632 ± 0.029 | 0.938 | 0.593 ± 0.024 | 0.124 ± 0.034 | – | – | – | – | – | – | – | – | 5 |
| Cc1cc(=O)n2c(C)nn(CC(=O)N/N=C/c3ccc(Br)cc3)c2n1 [Compound 18, (E)-N′-(4-bromobenzylidene)-2-(3,7-dimethyl-5-oxo-1,2,4-triazolo[4,3-a]pyrimidin-1(5H)-yl)acetohydrazide] | 0.042 ± 0.009 | 14.119 | 0.559 ± 0.029 | 1.060 | 0.593 ± 0.005 | 0.111 ± 0.005 | – | – | – | – | – | – | – | surpassed doxorubicin | – |
| Cc1cc(=O)n2c(C)nn(CC(=O)N/N=C/c3ccc([N+](=O)[O-])cc3)c2n1 [Compound 19, (E)-N′-(4-nitrobenzylidene)-2-(3,7-dimethyl-5-oxo-1,2,4-triazolo[4,3-a]pyrimidin-1(5H)-yl)acetohydrazide] | 0.201 ± 0.039 | 3.044 | 0.82 ± 0.09 | 0.746 | 0.612 ± 0.034 | 0.329 ± 0.031 | – | – | – | – | – | – | – | – | 10 |
| COc1ccc(/C=N/NC(=O)Cn2nc(C)n3c(=O)cc(C)nc23)cc1 [Compound 20, (E)-N′-(4-methoxybenzylidene)-2-(3,7-dimethyl-5-oxo-1,2,4-triazolo[4,3-a]pyrimidin-1(5H)-yl)acetohydrazide] | 0.334 ± 0.02 | – | 0.856 ± 0.019 | 0.844 | 0.723 ± 0.02 | 0.280 ± 0.037 | – | – | – | – | – | – | – | – | – |
| Cc1cc(=O)n2c(C)nn(CC(=O)N/N=C/c3ccccc3O)c2n1 [Compound 21, (E)-N′-(2-hydroxybenzylidene)-2-(3,7-dimethyl-5-oxo-1,2,4-triazolo[4,3-a]pyrimidin-1(5H)-yl)acetohydrazide] | 0.052 ± 0.01 | 9.961 | 0.697 ± 0.024 | 0.743 | 0.518 ± 0.008 | 0.269 ± 0.026 | – | – | – | – | – | – | – | surpassed doxorubicin | – |
| COc1cccc2c1C(=O)c1c(O)c3c(c(O)c1C2=O)C[C@@](O)(C(=O)CO)C[C@@H]3O[C@H]1C[C@H](N)[C@H](O)[C@H](C)O1 [DOX., doxorubicin, reference compound] | 0.198 ± 0.011 | 1.626 | 0.487 ± 0.018 | 0.661 | 0.322 ± 0.025 | 0.119 ± 0.005 | – | 0.76 | 2.56 | – | – | – | – | – | – |

Reference: paper PMC11097374 (ACS Omega, 2024)
